The source made the active and inactive calls. The rule behind the calls is not given here.
Key:
[1] = biological target: T1, Sphingomyelin phosphodiesterase (Homo sapiens) (UniProt P17405); experiment: Inhibition of mmLDL-stimulated acid sphingomyelinase in human PBMC lysates up to 2 uM preincubated for 30 mins followed by mmLDL stimulation measured after 4 hrs by YO-PRO-1/Hoechst 33342 staining based assay
T1 sequence (whole entry): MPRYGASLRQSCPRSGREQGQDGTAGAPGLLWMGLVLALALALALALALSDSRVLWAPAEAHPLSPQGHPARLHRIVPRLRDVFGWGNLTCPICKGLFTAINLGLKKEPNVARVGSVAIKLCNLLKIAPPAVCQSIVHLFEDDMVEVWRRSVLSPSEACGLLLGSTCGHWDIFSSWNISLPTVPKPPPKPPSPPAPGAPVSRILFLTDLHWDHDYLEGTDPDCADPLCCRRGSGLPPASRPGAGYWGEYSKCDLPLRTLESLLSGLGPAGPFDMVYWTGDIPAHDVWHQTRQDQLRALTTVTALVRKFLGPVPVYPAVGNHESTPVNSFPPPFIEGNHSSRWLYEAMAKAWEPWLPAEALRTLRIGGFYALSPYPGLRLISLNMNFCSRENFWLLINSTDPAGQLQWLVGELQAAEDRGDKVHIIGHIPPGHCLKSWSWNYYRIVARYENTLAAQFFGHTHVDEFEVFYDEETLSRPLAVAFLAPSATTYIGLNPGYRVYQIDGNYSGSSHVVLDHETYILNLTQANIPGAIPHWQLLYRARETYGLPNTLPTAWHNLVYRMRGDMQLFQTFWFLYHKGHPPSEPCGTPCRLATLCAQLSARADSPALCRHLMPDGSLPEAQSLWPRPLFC

[2] = biological target: T1, Sphingomyelin phosphodiesterase (Homo sapiens); experiment: Inhibition of mmLDL-stimulated acid sphingomyelinase in human PBMC lysates at 100 uM preincubated for 30 mins followed by mmLDL stimulation measured after 4 hrs by YO-PRO-1/Hoechst 33342 staining based assay
[3] = biological target: T2, Acid ceramidase (Homo sapiens) (UniProt Q13510); experiment: Inhibition of TNFalpha-stimulated acid ceramidase in human PBMC assessed as ratio of C24:1-ceramide/lipid phosphate level at 10 uM preincubated for 30 mins followed by TNFalpha stimulation measured after 4 hrs by HPLC method (reference value: 3.05); type: cell-based
T2 sequence (whole entry): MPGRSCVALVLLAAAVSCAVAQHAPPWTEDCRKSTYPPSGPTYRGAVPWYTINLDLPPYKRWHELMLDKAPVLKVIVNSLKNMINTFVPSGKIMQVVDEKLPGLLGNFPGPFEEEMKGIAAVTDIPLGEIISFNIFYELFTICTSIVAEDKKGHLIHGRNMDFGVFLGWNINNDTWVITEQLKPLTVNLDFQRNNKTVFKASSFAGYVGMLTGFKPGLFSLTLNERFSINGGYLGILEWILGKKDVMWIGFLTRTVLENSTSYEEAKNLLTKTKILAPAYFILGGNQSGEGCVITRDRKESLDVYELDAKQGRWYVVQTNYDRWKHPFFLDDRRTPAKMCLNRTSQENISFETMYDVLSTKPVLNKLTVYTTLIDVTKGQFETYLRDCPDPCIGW
Summary of the method: (§1)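 Human macrophages from primary culture were preincubated 30 min with 10 µM compound. They were then stimulated 4 h with mmLDL (54 µg/mL), TNFalpha (3 ng/mL) or exogenous C6-ceramide (10 µM), or left unstimulated. Individual ceramide species (C16 and C24:1) were quantified in the cell lipid extracts.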

[4] = biological target: T2, Acid ceramidase (Homo sapiens); experiment: Inhibition of exogenous C6-ceramid-stimulated acid ceramidase in human PBMC assessed as ratio of C24:1-ceramide/lipid phosphate level at 10 uM preincubated for 30 mins followed by C6-ceramid stimulation measured after 4 hrs by HPLC method (reference value: 2.65); type: cell-based; summary of the method: as §1
MONO-MAC-6 [5] = experiment: Upregulation of FCGR2B mRNA expression level in LPS-stimulated human MONO-MAC-6 cells preincubated for 30 mins followed by LPS stimulation measured after 4 hrs by qRT-PCR analysis relative to control; type: functional
MONO-MAC-6 [6] = experiment: Upregulation of CCL4 mRNA expression level in LPS-stimulated human MONO-MAC-6 cells at 5 uM preincubated for 30 mins followed by LPS stimulation measured after 4 hrs by oligonucleotide array hybridization assay (reference value: 18.52); type: functional
MONO-MAC-6 [7] = experiment: Downregulation of CCL20 mRNA expression level in human MONO-MAC-6 cells at 5 uM incubated for 30 mins measured after 6 hrs by oligonucleotide array hybridization assay relative to control; type: functional
Summary of the method: (§2)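 Total RNA was isolated, transcribed and labeled with DY-647 dye, then co-hybridized with DY-548-labeled cDNA from untreated cells on an inflammation oligonucleotide chip (780 gene probes). Differential expression >1.5 was taken as significant.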

MONO-MAC-6 [8] = experiment: Upregulation of CXCL10 mRNA expression level in human MONO-MAC-6 cells at 5 uM incubated for 30 mins measured after 2 hrs by oligonucleotide array hybridization assay relative to control; type: functional
MONO-MAC-6 [9] = experiment: Downregulation of CXCL2 mRNA expression level in human MONO-MAC-6 cells at 5 uM incubated for 30 mins measured after 1 hr by oligonucleotide array hybridization assay relative to control; type: functional; summary of the method: as §2
MONO-MAC-6 [10] = experiment: Upregulation of CXCL2 mRNA expression level in LPS-stimulated human MONO-MAC-6 cells at 5 uM preincubated for 30 mins followed by LPS stimulation measured after 2 hrs by oligonucleotide array hybridization assay (reference value: 4.20); type: functional
MONO-MAC-6 [11] = experiment: Downregulation of CXCL2 mRNA expression level in human MONO-MAC-6 cells at 5 uM incubated for 30 mins measured after 4 hrs by oligonucleotide array hybridization assay relative to control; type: functional; summary of the method: as §2
MONO-MAC-6 [12] = experiment: Upregulation of PTGS2 mRNA expression level in LPS-stimulated human MONO-MAC-6 cells at 5 uM preincubated for 30 mins followed by LPS stimulation measured after 1 hr by oligonucleotide array hybridization assay (reference value: 1.01); type: functional
MONO-MAC-6 [13] = experiment: Upregulation of PTGS2 mRNA expression level in human MONO-MAC-6 cells at 5 uM incubated for 30 mins measured after 2 hrs by oligonucleotide array hybridization assay relative to control; type: functional
MONO-MAC-6 [14] = experiment: Upregulation of ICAM1 mRNA expression level in LPS-stimulated human MONO-MAC-6 cells at 5 uM preincubated for 30 mins followed by LPS stimulation measured after 4 hrs by oligonucleotide array hybridization assay (reference value: 2.88); type: functional
MONO-MAC-6 [15] = experiment: Downregulation of CXCL2 mRNA expression level in human MONO-MAC-6 cells at 5 uM incubated for 30 mins measured after 6 hrs by qRT-PCR method relative to control; type: functional
MONO-MAC-6 [16] = experiment: Downregulation of IL-6 mRNA expression level in LPS-stimulated human MONO-MAC-6 cells at 5 uM preincubated for 30 mins followed by LPS stimulation measured after 1 hr by qRT-PCR method (reference value: 1); type: functional
MONO-MAC-6 [17] = experiment: Upregulation of IL23A mRNA expression level in LPS-stimulated human MONO-MAC-6 cells at 5 uM preincubated for 30 mins followed by LPS stimulation measured after 2 hrs by qRT-PCR method (reference value: 1.39); type: functional
MONO-MAC-6 [18] = experiment: Downregulation of TNFalpha mRNA expression level in LPS-stimulated human MONO-MAC-6 cells at 5 uM preincubated for 30 mins followed by LPS stimulation measured after 6 hrs by qRT-PCR method (reference value: 2.17); type: functional

**Q.** For `COc1ccc(CCN(C)CCCn2c3ccccc3c3ccccc32)cc1`, which inhibition [1] is on record?
**A.** inactive

**Q.** And the inhibition [2]?
**A.** Active

**Q.** And the Ratio [3]?
**A.** 1.28

**Q.** And the Ratio [4]?
**A.** 2.65

**Q.** And the “fold change (FC)” value (MONO-MAC-6 [5])?
**A.** 2.93

**Q.** And the “fold change (FC)” value (MONO-MAC-6 [6])?
**A.** 8.04

**Q.** What about the “fold change (FC)” value (MONO-MAC-6 [7]) of the same compound?
**A.** 5.68

**Q.** And the “fold change (FC)” value (MONO-MAC-6 [8])?
**A.** 1

**Q.** And the “fold change (FC)” value (MONO-MAC-6 [9])?
**A.** 1.12

**Q.** What about the “fold change (FC)” value (MONO-MAC-6 [10]) of the same compound?
**A.** 3.88

**Q.** What about the “fold change (FC)” value (MONO-MAC-6 [11]) of the same compound?
**A.** 2.28

**Q.** What about the “fold change (FC)” value (MONO-MAC-6 [12]) of the same compound?
**A.** 1.1

**Q.** And the “fold change (FC)” value (MONO-MAC-6 [13])?
**A.** 2.08

**Q.** And the “fold change (FC)” value (MONO-MAC-6 [14])?
**A.** 1.31

**Q.** And the “fold change (FC)” value (MONO-MAC-6 [15])?
**A.** 4.71

**Q.** And the “fold change (FC)” value (MONO-MAC-6 [16])?
**A.** 1.17

**Q.** What about the “fold change (FC)” value (MONO-MAC-6 [17]) of the same compound?
**A.** 1.87

**Q.** And the “fold change (FC)” value (MONO-MAC-6 [18])?
**A.** 1.16
